# Compound activity deposited in PubChem by several laboratories.
# Hits are enriched below; roughly 3.7% of the tested compounds scored in any of these assays.
# ROMK primary – modulators of human ROMK potassium channel. P48048. Tet-inducible ROMK, thallium flux fluorescence; actives lie on both sides. B-score at 10 µM. 130,000 compounds, 2% hits. AID 1918;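 active means signal ratio slope over the read window, or its plate-corrected B-score, at least 3 SD from the plate mean, either direction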;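 further: B-score of the F/F0 ratio slope over 7 to 12 s after thallium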
# PKD1 inh – inhibitors of human PKD1 kinase | PKD1 kinase fluorescence polarization assay | inhibition, % (concentration not given with the values) | 200,000 compounds, 0.056% hits; in the data active means inhibition above about 50%
# Calpain2 inh – inhibitors of pig calpain II; purified calpain II, fluorogenic peptide substrate, 30 min; inhibition, % at 16 µM; 220,000 compounds, 0.37% hits; AID 1236;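 active means inhibition above about 50%, limit read from the data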
# Mdm2 ligase inh – blocks human Mdm2 ubiquitin ligase activity. 210,000 compounds, 0.11% hits. cell-based MDM2 ubiquitination luciferase reporter, 2 h; 0 = plate control, 100 = twice control, blank-subtracted. AID 1230. signal enhancement, % at 5 µM;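 active means signal enhancement of 30% or more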;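 further: luminescence tracks abundance of the self-degrading MDM2-luciferase fusion protein; higher signal means inhibition of MDM2 E3 ligase activity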
#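 Assay system: mammalian cells stably expressing self-ubiquitinating, self-degrading MDM2 E3–luciferase fusion. Quantity: 2000 cells in each well. Medium: DMEM culture medium. Compound dosing: single-point 5 µM. Timing: cell settling 4 h, compound treatment 2 h, both 37 °C. Technique: luciferase luminescence. Read-out basis: percent signal gain over controls, blank-subtracted. Benchmarks: plate controls and plate blanks.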
# Arbovirus inh – antivirals against arbovirus infection; arbovirus infection cell-based antiviral screen; inhibition, % at 10 µM; 200,000 compounds, 0.37% hits; in the data active means inhibition above about 30%
# KCC2 mod – KCC2 (human) Cl- transport modulation. KCC2 cells, thallium flux FluoZin-2 fluorescence. B-score of Tl+ flux slope (higher = more flux/activation; lower = inhibition) at 10 µM. 190,000 compounds, 2.2% hits;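 active means thallium flux slope and its plate-corrected score both differing from the plate sample mean at a set confidence after two filtering rounds, in either direction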;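 further: slope of fluorescence scaled to starting intensity during 10 to 20 s after thallium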
# ROMK hit retest – retested hit modulating human ROMK potassium channel. shares compounds with ROMK primary. ROMK thallium flux, fluorescence ratio; stronger effect = lower value. normalized thallium flux (F/F0 slope) at 10 µM. 3,000 compounds, 54% hits. AID 1917;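 active means Flux at 10 µM at least 3 SD below or above vehicle control mean in one or both replicates; inconclusive means no clear call, values can overlap the other calls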
# A number is an active result; - = inactive; ? = inconclusive; . = not tested or not shown.
SMILES,ROMK primary,PKD1 inh,Calpain2 inh,Mdm2 ligase inh,Arbovirus inh,KCC2 mod,ROMK hit retest
O=C(N/N=C(\CC(=O)c1cccs1)C(F)(F)F)c1ccncc1,.,.,-,-,.,-,.
CCC1=NN2C(=N)/C(=C/c3c(C)nn(-c4ccccc4)c3Cl)C(=O)N=C2S1,-3.09,-,-,-,-,-,0.0467
CCCCC(=O)Nc1ccc(NC(=S)NC(=O)c2cccs2)cc1OC,.,-,-,-,-,-,.
Cc1ccc(C(=O)CC(=O)c2cc(Cl)ccc2O)cc1,-,-,-,-,-,.,.
c1ccc(Nc2nc(CSc3ncn[nH]3)cs2)cc1,-2,-,-,-,-,-,-
O=C(COc1ccccc1CNCc1ccccc1)Nc1ccccc1,-2.4,-,-,-,-,-,0.056
CCCN(CCO)Cc1ccc2ccccc2c1,-,-,-,-,-,-,.
CC(=O)Nc1ccc(OCCOc2ccc(/C=C3/C(=N)N4C=CSC4=NC3=O)cc2)cc1,4.12,-,-,-,-,-,?
CS(=O)(=O)c1nc(-c2ccc(F)cc2)cc(C(F)(F)F)n1,-2.55,-,-,-,-,-,0.0583
N#C[C@H]1[C@H](c2ccccc2)[C@](C#N)(C(=O)c2ccccc2)[C@@H]2C=Cc3ccccc3N21,-2.8,-,-,-,-,-,-
Cc1ccc(N=Nc2c(C)[nH][nH]c2=O)c(C)c1,1.3,-,-,-,-,-,-
COC(=O)c1ccccc1NC(=S)NC(=O)c1ccccc1,.,-,-,-,-,.,.
CCOCc1[nH]c(=S)[nH]c(=O)c1Cc1ccc(OCC)cc1,-,-,-,-,-,-,.
O=C(CC(c1ccccc1)c1ccccc1)Nc1ccncc1,.,.,-,.,.,-,-
CCc1nc(NC(C)(C)C)c2cnn(-c3ccccc3)c2n1,.,.,-,-,.,-,.
COc1ccc(-c2n(CC(=O)OC3CC(C)CCC3C(C)C)c3ccccc3[n+]2C)cc1 (stereo unspecified),-1.8,-,-,-,-,-,0.0379
CC1(C)Cc2c(C#N)c(SCC(=O)c3ccccc3)nc(N3CCOCC3)c2CO1,-3.91,-,-,-,-,-,0.0532
O=C(CCn1c2c(c3ccccc31)CCCC2)NNC(=O)c1ccc(Cl)c([N+](=O)[O-])c1,-,-,-,-,-,-,.
CCOC(=O)c1cnc2ccc(OCC)cc2c1NCc1cccnc1,3.7,-,-,-,-,-,-
COc1cccc(N2C(=O)C3CCCN3C2c2ccc(Cl)cc2)c1 (stereo unspecified),.,-,-,-,-,.,.
CCN1C=C(Cc2ccc(OC)cc2)C2=C(C1)C(c1ccc(OC)cc1)C(C#N)=C(N)O2 (stereo unspecified),.,-,-,-,-,-,?
CC(C)(C)CC(C)(C)NCC(O)COc1c(F)cc(Br)cc1F (stereo unspecified),-3.2,-,-,-,-,-,0.054
CC(=O)NCc1ccc(C(=O)CCl)cc1,-2,-,-,-,-,-,0.0577
CCOC(=O)c1c([N+](=O)[O-])c(C)[nH]c(=O)c1C#N,.,.,-,-,.,-,.
Cc1ccccc1Cn1nc(C)c(NC(=O)/C=C/c2cnn(C)c2C)c1C,-,-,-,-,-,-,.
SMILES,ROMK primary,PKD1 inh,Calpain2 inh,Mdm2 ligase inh,Arbovirus inh,KCC2 mod,ROMK hit retest
CC(C)NC(=O)C1(O)c2ccccc2NC(=O)N1c1ccc(Cl)c(Cl)c1 (stereo unspecified),.,-,-,-,-,-,?
COc1ccc(-c2nc(CN3CCN(c4ncnc5ccccc45)CC3)c(C)o2)c(OC)c1,-2.65,-,-,-,-,-,0.0653
CC(C)(C)OC(=O)NCCCC[C@H](NC(=O)c1nc[nH]c1C(=O)N[C@@H](CCCCNC(=O)OC(C)(C)C)C(=O)OC(C)(C)C)C(=O)OC(C)(C)C,.,.,-,-,.,-,.
Cc1cccn2c(CNC3CCCc4ccccc43)c(C(=O)N3CCCCC3)nc12 (stereo unspecified),-3,-,-,-,-,-,0.061
CCc1cc2cc3c(cc2nc1SCC(=O)Nc1cc(C)on1)OCO3,.,-,-,-,-,-,-
O=C(CNCc1ccccn1)Nc1cc(S(=O)(=O)N2CCCCC2)ccc1Cl,-,-,-,-,-,-,.
CCOC(=O)c1ccccc1NC(=O)Cn1c(-c2nonc2N)nc2ccccc21,4.4,-,-,-,-,-,-
